# Measured values from ChEMBL document CHEMBL1144766, “Discovery of quinolinediones exhibiting a heat shock response and angiogenesis inhibition” (J Med Chem, 2008).
# Activity calls are given as the source filed them. No cut-off for these calls is given here.
# Tested on: HUVEC
# Test: Antiangiogenic activity in HUVEC assessed as number of junctions at 0.01 ug/ml after 24 hrs relative to control
# Format: functional, Homo sapiens
# Conditions: not given
# Method in brief: (§1)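 HUVEC grown in EGM-2. Matrigel was gelled in wells (15 min room temperature, then 30 min at 37 °C) and seeded with HUVEC at 2 × 10⁵ cells/mL. Compound was added in culture medium. After 24 h, cords and junctions were imaged by inverted microscope and digital camera. Cord length and junction number were measured relative to untreated controls.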
row,Structure (SMILES),Activity
1,COc1cc(-c2ccc3c(n2)C(=O)C(NCc2ccccc2)=CC3=O)cc(OC)c1OC,50%

# Same assay, conditions: Homo sapiens
row,Structure (SMILES),Activity
1,COC1=CC(=O)c2nc(-c3cc(OC)c(OC)c(OC)c3)ccc2C1=O,inactive
2,COc1cc(-c2ccc3c(n2)C(=O)C=C(NCc2ccccc2)C3=O)cc(OC)c1OC,inactive

# Tested on: MCF7
# Test: Growth inhibition of human MCF7 cells after 48 hrs by sulforhodamine B assay
# Format: functional
# Conditions: not given
# Method in brief: (§2)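 Sulforhodamine B assay. Cells were seeded and incubated 24 h, then exposed to serial compound dilutions for 48 h. Plates were fixed with trichloroacetic acid, stained with SRB and read for optical density. GI50 was calculated from the OD data as the concentration giving 50% reduction in net protein increase. HUVEC were grown in EGM-2.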
row,Structure (SMILES),Activity
1,COC1=CC(=O)c2nc(-c3cc(OC)c(OC)c(OC)c3)ccc2C1=O,0.24 µg/mL
2,COc1cc(-c2ccc3c(n2)C(=O)C(NCc2ccccc2)=CC3=O)cc(OC)c1OC,0.35 µg/mL
3,COc1cc(-c2ccc3c(n2)C(=O)C=C(NCc2ccccc2)C3=O)cc(OC)c1OC,0.52 µg/mL

# Tested on: NCI60
# Test: (§3) Cytotoxicity against human NCI60 cells
# Format: functional
# Conditions: not given
row,Structure (SMILES),Activity
1,O=C1C(N2CCCC2)=CC(=O)c2nc(-c3ccccc3)ccc21,inactive
2,COc1cc(-c2ccc3c(n2)C(=O)C(NCc2ccccc2)=CC3=O)cc(OC)c1OC,inactive
3,COc1cc(-c2ccc3c(n2)C(=O)C=C(NCc2ccccc2)C3=O)cc(OC)c1OC,inactive

# Tested on: not listed separately
# Test: as §3
# Format: functional
# Conditions: not given
row,Structure (SMILES),GI50
1,O=C1C(N2CCCC2)=CC(=O)c2nc(-c3ccccc3)ccc21,44.7 µM
2,COc1cc(-c2ccc3c(n2)C(=O)C(NCc2ccccc2)=CC3=O)cc(OC)c1OC,2.69 µM

# Same assay, conditions: read-out: Log TGI (converted)
row,Structure (SMILES),TGI
1,COc1cc(-c2ccc3c(n2)C(=O)C(NCc2ccccc2)=CC3=O)cc(OC)c1OC,63.1 µM

# Tested on: HUVEC
# Test: Antiangiogenic activity in HUVEC assessed as cord length at 1.0 ug/ml after 24 hrs relative to control
# Format: functional, cell-based
# Conditions: Homo sapiens
# Method in brief: as §1
row,Structure (SMILES),Activity
1,COC1=CC(=O)c2nc(-c3cc(OC)c(OC)c(OC)c3)ccc2C1=O,inactive
2,COc1cc(-c2ccc3c(n2)C(=O)C(NCc2ccccc2)=CC3=O)cc(OC)c1OC,inactive
3,COc1cc(-c2ccc3c(n2)C(=O)C=C(NCc2ccccc2)C3=O)cc(OC)c1OC,inactive

# Tested on: HUVEC
# Test: Effect on HUVEC growth at 0.1 ug/ml relative to control
# Format: functional, Homo sapiens
# Conditions: not given
row,Structure (SMILES),Activity
1,COC1=CC(=O)c2nc(-c3cc(OC)c(OC)c(OC)c3)ccc2C1=O,90%
2,COc1cc(-c2ccc3c(n2)C(=O)C(NCc2ccccc2)=CC3=O)cc(OC)c1OC,91%
3,COc1cc(-c2ccc3c(n2)C(=O)C=C(NCc2ccccc2)C3=O)cc(OC)c1OC,64%

# Tested on: HUVEC
# Test: Antiangiogenic activity in HUVEC assessed as cord length at 0.001 ug/ml after 24 hrs relative to control
# Format: functional, cell-based
# Conditions: Homo sapiens
# Method in brief: as §1
row,Structure (SMILES),Activity
1,COC1=CC(=O)c2nc(-c3cc(OC)c(OC)c(OC)c3)ccc2C1=O,inactive
2,COc1cc(-c2ccc3c(n2)C(=O)C(NCc2ccccc2)=CC3=O)cc(OC)c1OC,inactive
3,COc1cc(-c2ccc3c(n2)C(=O)C=C(NCc2ccccc2)C3=O)cc(OC)c1OC,inactive

# Tested on: HUVEC
# Test: Antiangiogenic activity in HUVEC assessed as number of junctions at 0.1 ug/ml after 24 hrs relative to control
# Format: functional, Homo sapiens
# Conditions: not given
# Method in brief: as §1
row,Structure (SMILES),Activity
1,COC1=CC(=O)c2nc(-c3cc(OC)c(OC)c(OC)c3)ccc2C1=O,50%
2,COc1cc(-c2ccc3c(n2)C(=O)C(NCc2ccccc2)=CC3=O)cc(OC)c1OC,50%

# Same assay, conditions: Homo sapiens
row,Structure (SMILES),Activity
1,COc1cc(-c2ccc3c(n2)C(=O)C=C(NCc2ccccc2)C3=O)cc(OC)c1OC,inactive

# Tested on: HUVEC
# Test: Growth inhibition of HUVEC after 48 hrs by sulforhodamine B assay
# Format: cell-based
# Conditions: human
# Method in brief: as §2
row,Structure (SMILES),Activity
1,COC1=CC(=O)c2nc(-c3cc(OC)c(OC)c(OC)c3)ccc2C1=O,0.28 µg/mL
2,COc1cc(-c2ccc3c(n2)C(=O)C(NCc2ccccc2)=CC3=O)cc(OC)c1OC,1.9 µg/mL
3,COc1cc(-c2ccc3c(n2)C(=O)C=C(NCc2ccccc2)C3=O)cc(OC)c1OC,1.9 µg/mL

# Tested on: HUVEC
# Test: Antiangiogenic activity in HUVEC assessed as cord length at 0.1 ug/ml after 24 hrs relative to control
# Format: functional, cell-based
# Conditions: Homo sapiens
# Method in brief: as §1
row,Structure (SMILES),Activity
1,COC1=CC(=O)c2nc(-c3cc(OC)c(OC)c(OC)c3)ccc2C1=O,inactive
2,COc1cc(-c2ccc3c(n2)C(=O)C(NCc2ccccc2)=CC3=O)cc(OC)c1OC,inactive
3,COc1cc(-c2ccc3c(n2)C(=O)C=C(NCc2ccccc2)C3=O)cc(OC)c1OC,inactive

# Tested on: NCI-H460
# Test: Growth inhibition of human NCI-H460 cells after 48 hrs by sulforhodamine B assay
# Format: functional
# Conditions: not given
# Method in brief: as §2
row,Structure (SMILES),Activity
1,COC1=CC(=O)c2nc(-c3cc(OC)c(OC)c(OC)c3)ccc2C1=O,1.9 µg/mL
2,COc1cc(-c2ccc3c(n2)C(=O)C(NCc2ccccc2)=CC3=O)cc(OC)c1OC,0.43 µg/mL
3,COc1cc(-c2ccc3c(n2)C(=O)C=C(NCc2ccccc2)C3=O)cc(OC)c1OC,0.65 µg/mL

# Tested on: HUVEC
# Test: Effect on HUVEC growth at 10 ug/ml relative to control
# Format: functional, Homo sapiens
# Conditions: not given
row,Structure (SMILES),Activity
1,COC1=CC(=O)c2nc(-c3cc(OC)c(OC)c(OC)c3)ccc2C1=O,23%
2,COc1cc(-c2ccc3c(n2)C(=O)C(NCc2ccccc2)=CC3=O)cc(OC)c1OC,14%
3,COc1cc(-c2ccc3c(n2)C(=O)C=C(NCc2ccccc2)C3=O)cc(OC)c1OC,13%

# Tested on: HUVEC
# Test: Antiangiogenic activity in HUVEC assessed as number of junctions at 1.0 ug/ml after 24 hrs relative to control
# Format: functional, Homo sapiens
# Conditions: not given
# Method in brief: as §1
row,Structure (SMILES),Activity
1,COC1=CC(=O)c2nc(-c3cc(OC)c(OC)c(OC)c3)ccc2C1=O,50%
2,COc1cc(-c2ccc3c(n2)C(=O)C(NCc2ccccc2)=CC3=O)cc(OC)c1OC,50%

# Same assay, conditions: Homo sapiens
row,Structure (SMILES),Activity
1,COc1cc(-c2ccc3c(n2)C(=O)C=C(NCc2ccccc2)C3=O)cc(OC)c1OC,inactive

# Tested on: HUVEC
# Test: Effect on HUVEC growth at 0.01 ug/ml relative to control
# Format: functional, Homo sapiens
# Conditions: not given
row,Structure (SMILES),Activity
1,COC1=CC(=O)c2nc(-c3cc(OC)c(OC)c(OC)c3)ccc2C1=O,117%
2,COc1cc(-c2ccc3c(n2)C(=O)C(NCc2ccccc2)=CC3=O)cc(OC)c1OC,118%
3,COc1cc(-c2ccc3c(n2)C(=O)C=C(NCc2ccccc2)C3=O)cc(OC)c1OC,92%

# Tested on: HUVEC
# Test: Antiangiogenic activity in HUVEC assessed as number of junctions at 0.001 ug/ml after 24 hrs relative to control
# Format: functional, cell-based
# Conditions: Homo sapiens
# Method in brief: as §1
row,Structure (SMILES),Activity
1,COC1=CC(=O)c2nc(-c3cc(OC)c(OC)c(OC)c3)ccc2C1=O,inactive
2,COc1cc(-c2ccc3c(n2)C(=O)C(NCc2ccccc2)=CC3=O)cc(OC)c1OC,inactive
3,COc1cc(-c2ccc3c(n2)C(=O)C=C(NCc2ccccc2)C3=O)cc(OC)c1OC,inactive

# Biological target: Heat shock protein HSP 90-beta (Homo sapiens) (UniProt P08238)
# Test: Binding affinity to N-terminal ATP binding site of Hsp90 at 100 uM after 30 mins
# Conditions: not given
# Method in brief: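 Compounds were made up in DMSO at 35 mM (stock) just before use and added to whole cell lysates at 100 µM final. Lysates were held on ice for 30 min, then incubated with geldanamycin-derivatized agarose beads at 4 °C with rocking for 60 min. Beads were washed, and eluted proteins were run on gels and blotted for Hsp90. Loss of the Hsp90 band indicated competition.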
# Sequence of Heat shock protein HSP 90-beta (Homo sapiens) (P08238 whole entry): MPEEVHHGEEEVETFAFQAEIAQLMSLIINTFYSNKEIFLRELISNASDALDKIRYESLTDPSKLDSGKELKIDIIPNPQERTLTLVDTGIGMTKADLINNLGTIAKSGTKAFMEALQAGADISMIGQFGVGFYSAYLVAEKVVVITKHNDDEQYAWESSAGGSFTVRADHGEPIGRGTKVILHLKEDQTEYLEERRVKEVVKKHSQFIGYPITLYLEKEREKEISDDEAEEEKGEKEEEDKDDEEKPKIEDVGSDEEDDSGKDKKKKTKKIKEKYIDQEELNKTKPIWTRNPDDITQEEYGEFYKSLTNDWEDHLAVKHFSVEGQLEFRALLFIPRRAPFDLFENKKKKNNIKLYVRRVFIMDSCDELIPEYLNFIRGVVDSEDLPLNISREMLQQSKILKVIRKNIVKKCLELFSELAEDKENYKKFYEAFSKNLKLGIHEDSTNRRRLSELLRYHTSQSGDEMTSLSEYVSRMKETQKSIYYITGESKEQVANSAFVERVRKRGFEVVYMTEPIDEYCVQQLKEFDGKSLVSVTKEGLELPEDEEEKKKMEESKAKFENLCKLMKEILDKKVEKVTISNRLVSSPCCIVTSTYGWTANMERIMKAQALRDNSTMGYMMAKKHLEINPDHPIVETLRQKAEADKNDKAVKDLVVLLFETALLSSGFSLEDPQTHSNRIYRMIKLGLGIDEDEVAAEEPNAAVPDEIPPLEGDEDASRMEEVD
row,Activity,Structure (SMILES)
1,inactive,COC1=CC(=O)c2nc(-c3cc(OC)c(OC)c(OC)c3)ccc2C1=O
2,inactive,O=C1C(N2CCCC2)=CC(=O)c2nc(-c3ccccc3)ccc21
3,inactive,COc1cc(-c2ccc3c(n2)C(=O)C(NCc2ccccc2)=CC3=O)cc(OC)c1OC
4,inactive,COc1cc(-c2ccc3c(n2)C(=O)C=C(NCc2ccccc2)C3=O)cc(OC)c1OC

# Tested on: HUVEC
# Test: Effect on HUVEC growth at 0.001 ug/ml relative to control
# Format: functional, Homo sapiens
# Conditions: not given
row,Structure (SMILES),Activity
1,COC1=CC(=O)c2nc(-c3cc(OC)c(OC)c(OC)c3)ccc2C1=O,106%
2,COc1cc(-c2ccc3c(n2)C(=O)C(NCc2ccccc2)=CC3=O)cc(OC)c1OC,102%
3,COc1cc(-c2ccc3c(n2)C(=O)C=C(NCc2ccccc2)C3=O)cc(OC)c1OC,104%

# Tested on: HUVEC
# Test: Effect on HUVEC growth at 1.0 ug/ml relative to control
# Format: functional, Homo sapiens
# Conditions: not given
row,Structure (SMILES),Activity
1,COC1=CC(=O)c2nc(-c3cc(OC)c(OC)c(OC)c3)ccc2C1=O,2%
2,COc1cc(-c2ccc3c(n2)C(=O)C(NCc2ccccc2)=CC3=O)cc(OC)c1OC,64%
3,COc1cc(-c2ccc3c(n2)C(=O)C=C(NCc2ccccc2)C3=O)cc(OC)c1OC,64%

# Tested on: HUVEC
# Test: Antiangiogenic activity in HUVEC assessed as cord length at 0.01 ug/ml after 24 hrs relative to control
# Format: functional, cell-based
# Conditions: Homo sapiens
# Method in brief: as §1
row,Structure (SMILES),Activity
1,COC1=CC(=O)c2nc(-c3cc(OC)c(OC)c(OC)c3)ccc2C1=O,inactive
2,COc1cc(-c2ccc3c(n2)C(=O)C(NCc2ccccc2)=CC3=O)cc(OC)c1OC,inactive
3,COc1cc(-c2ccc3c(n2)C(=O)C=C(NCc2ccccc2)C3=O)cc(OC)c1OC,inactive

# Tested on: HUVEC
# Test: Antiangiogenic activity in HUVEC assessed as cord length at 10 ug/ml after 24 hrs relative to control
# Format: functional, Homo sapiens
# Conditions: not given
# Method in brief: as §1
row,Structure (SMILES),Activity
1,COc1cc(-c2ccc3c(n2)C(=O)C(NCc2ccccc2)=CC3=O)cc(OC)c1OC,75%
2,COc1cc(-c2ccc3c(n2)C(=O)C=C(NCc2ccccc2)C3=O)cc(OC)c1OC,75%
